Converted amounts (≈) assume the structure as drawn.
Legend:
Type in all cases: functional
Staphylococcus aureus [1] = assay: Antibacterial activity against ermA-constitutive resistant Staphylococcus aureus after 20 hrs by agar dilution method
Summary of the method: (§1)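 Agar dilution MIC. The inoculum came from a seed culture in Sensitivity test broth. A 5 µl portion of a cell suspension of about 10^6 CFU/ml was inoculated onto Sensitivity disk agar supplemented with 5% horse blood. Plates were incubated at 37 °C for 20 h, then MIC was read.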

Streptococcus pneumoniae [2] = assay: Antibacterial activity against ermB-inducible resistant Streptococcus pneumoniae after 20 hrs by agar dilution method
Summary of the method: (§2)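 Agar dilution MIC. Streptococcal strains were pre-cultured on blood agar plates. A 5 µl portion of a cell suspension of about 10^6 CFU/ml was inoculated onto Sensitivity disk agar supplemented with 5% horse blood. Plates were incubated at 37 °C for 20 h, then MIC was read.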

Staphylococcus aureus [3] = assay: Antibacterial activity against ermB-inducible resistant Staphylococcus aureus after 20 hrs by agar dilution method; summary of the method: as §1
Streptococcus pyogenes [4] = assay: Antibacterial activity against ermB-constitutive resistant Streptococcus pyogenes after 20 hrs by agar dilution method; summary of the method: as §2
Staphylococcus aureus [5] = assay: Antibacterial activity against standard Staphylococcus aureus after 20 hrs by agar dilution method; summary of the method: as §1
Haemophilus influenzae [6] = assay: Antibacterial activity against susceptible Haemophilus influenzae after 20 hrs by agar dilution method
Summary of the method: (§3)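 MIC by agar dilution. Strains grown on blood agar plates for seed culture. About 5 µl of a suspension of roughly 10^6 CFU/ml spotted onto Sensitivity disk agar with 5% horse blood. Plates incubated at 37 °C for 20 h, then MIC read.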

Streptococcus pneumoniae [7] = assay: Antibacterial activity against ermB-constitutive resistant Streptococcus pneumoniae after 20 hrs by agar dilution method; summary of the method: as §2
Streptococcus pneumoniae [8] = assay: Antibacterial activity against susceptible Streptococcus pneumoniae after 20 hrs by agar dilution method; summary of the method: as §3
Staphylococcus aureus [9] = assay: Antibacterial activity against susceptible Staphylococcus aureus after 20 hrs by agar dilution method; summary of the method: as §1
Haemophilus influenzae [10] = assay: Antibacterial activity against standard Haemophilus influenzae after 20 hrs by agar dilution method; summary of the method: as §3
Moraxella catarrhalis = assay: Antibacterial activity against standard Moraxella catarrhalis after 20 hrs by agar dilution method; summary of the method: as §3
Staphylococcus aureus [11] = assay: Antibacterial activity against ermC-inducible resistant Staphylococcus aureus after 20 hrs by agar dilution method; summary of the method: as §1
Streptococcus pneumoniae [12] = assay: Antibacterial activity against mefE efflux-resistant Streptococcus pneumoniae after 20 hrs by agar dilution method; summary of the method: as §2
Streptococcus pyogenes [13] = assay: Antibacterial activity against mefE efflux-resistant Streptococcus pyogenes after 20 hrs by agar dilution method; summary of the method: as §2

Row | Compound | MIC (Staphylococcus aureus [1]) | MIC (Streptococcus pneumoniae [2]) | MIC (Staphylococcus aureus [3]) | MIC (Streptococcus pyogenes [4]) | MIC (Staphylococcus aureus [5]) | MIC (Haemophilus influenzae [6]) | MIC (Streptococcus pneumoniae [7]) | MIC (Streptococcus pneumoniae [8]) | MIC (Staphylococcus aureus [9]) | MIC (Haemophilus influenzae [10]) | MIC (Moraxella catarrhalis) | MIC (Staphylococcus aureus [11]) | MIC (Streptococcus pneumoniae [12]) | MIC (Streptococcus pyogenes [13])
1 | CCC(=O)O[C@@H]1CC(=O)O[C@H](C)C[C@H](O)[C@H](N(C)CCCCCc2ccccc2)/C=C/[C@H](OC(C)=O)[C@H](C)C[C@H](CC=O)[C@H](O[C@@H]2O[C@H](C)[C@@H](O[C@H]3C[C@@](C)(O)[C@@H](OC(=O)CC)[C@H](C)O3)[C@H](N(C)C)[C@H]2O)[C@H]1OC | > 100 µg/mL | 12.5 µg/mL (≈ 11.9 µM) | 0.78 µg/mL (≈ 0.743 µM) | 25 µg/mL (≈ 23.8 µM) | 0.39 µg/mL (≈ 0.372 µM) | 25 µg/mL (≈ 23.8 µM) | 100 µg/mL (≈ 95.3 µM) | 0.1 µg/mL (≈ 0.0953 µM) | 0.39 µg/mL (≈ 0.372 µM) | 3.13 µg/mL (≈ 2.98 µM) | 0.39 µg/mL (≈ 0.372 µM) | 0.39 µg/mL (≈ 0.372 µM) | 0.2 µg/mL (≈ 0.191 µM) | 0.2 µg/mL (≈ 0.191 µM)
2 | CC[C@H]1OC(=O)[C@H](C)[C@@H](O[C@H]2C[C@@](C)(OC)[C@@H](O)[C@H](C)O2)[C@H](C)[C@@H](O[C@@H]2O[C@H](C)C[C@H](N(C)C)[C@H]2O)[C@](C)(OC)C[C@@H](C)C(=O)[C@H](C)[C@@H](O)[C@]1(C)O [CLARITHROMYCIN] | > 100 µg/mL | > 100 µg/mL | > 100 µg/mL | > 100 µg/mL | 0.1 µg/mL (≈ 0.134 µM) | 6.25 µg/mL (≈ 8.36 µM) | > 100 µg/mL | 0.025 µg/mL (≈ 0.0334 µM) | 0.1 µg/mL (≈ 0.134 µM) | 1.56 µg/mL (≈ 2.09 µM) | 0.1 µg/mL (≈ 0.134 µM) | 1.56 µg/mL (≈ 2.09 µM) | 0.78 µg/mL (≈ 1.04 µM) | 3.13 µg/mL (≈ 4.18 µM)
3 | CCC(=O)O[C@@H]1CC(=O)O[C@H](C)C[C@@H]2OC(=O)N(CCCCc3ccccc3)[C@@H]2/C=C/[C@H](OC(C)=O)[C@H](C)C[C@H](CC=O)[C@H](O[C@@H]2O[C@H](C)[C@@H](O[C@H]3C[C@@](C)(O)[C@@H](OC(=O)CC)[C@H](C)O3)[C@H](N(C)C)[C@H]2O)[C@H]1OC | > 100 µg/mL | 100 µg/mL (≈ 95.5 µM) | 0.39 µg/mL (≈ 0.372 µM) | > 100 µg/mL | 0.78 µg/mL (≈ 0.745 µM) | > 100 µg/mL | > 100 µg/mL | 0.2 µg/mL (≈ 0.191 µM) | 0.39 µg/mL (≈ 0.372 µM) | 6.25 µg/mL (≈ 5.97 µM) | 3.13 µg/mL (≈ 2.99 µM) | 0.78 µg/mL (≈ 0.745 µM) | 0.2 µg/mL (≈ 0.191 µM) | 0.39 µg/mL (≈ 0.372 µM)
4 | CCC(=O)O[C@@H]1CC(=O)O[C@H](C)C[C@H](O)[C@H](N(C)CCCc2ccncc2)/C=C/[C@H](OC(C)=O)[C@H](C)C[C@H](CC=O)[C@H](O[C@@H]2O[C@H](C)[C@@H](O)[C@H](N(C)C)[C@H]2O)[C@H]1OC | > 100 µg/mL | > 100 µg/mL | 1.56 µg/mL (≈ 1.9 µM) | > 100 µg/mL | 0.78 µg/mL (≈ 0.949 µM) | 3.13 µg/mL (≈ 3.81 µM) | > 100 µg/mL | 0.39 µg/mL (≈ 0.474 µM) | 1.56 µg/mL (≈ 1.9 µM) | 0.39 µg/mL (≈ 0.474 µM) | 0.1 µg/mL (≈ 0.122 µM) | 1.56 µg/mL (≈ 1.9 µM) | 1.56 µg/mL (≈ 1.9 µM) | 6.25 µg/mL (≈ 7.6 µM)
5 | CCC(=O)O[C@@H]1CC(=O)O[C@H](C)C/C=C/C=C/[C@H](OC(C)=O)[C@H](C)C[C@H](CC=O)[C@H](O[C@@H]2O[C@H](C)[C@@H](O[C@H]3C[C@@](C)(O)[C@@H](OC(=O)CC)[C@H](C)O3)[C@H](N(C)C)[C@H]2O)[C@H]1OC | > 100 µg/mL | 100 µg/mL (≈ 117 µM) | 0.39 µg/mL (≈ 0.456 µM) | > 100 µg/mL | 0.39 µg/mL (≈ 0.456 µM) | 25 µg/mL (≈ 29.2 µM) | > 100 µg/mL | 0.2 µg/mL (≈ 0.234 µM) | 0.39 µg/mL (≈ 0.456 µM) | 3.13 µg/mL (≈ 3.66 µM) | 0.78 µg/mL (≈ 0.911 µM) | 0.78 µg/mL (≈ 0.911 µM) | 0.2 µg/mL (≈ 0.234 µM) | 0.39 µg/mL (≈ 0.456 µM)
6 | CCC(=O)O[C@@H]1CC(=O)O[C@H](C)C[C@@H]2OC(=O)N(Cc3ccccc3)[C@@H]2/C=C/[C@H](OC(C)=O)[C@H](C)C[C@H](CC=O)[C@H](O[C@@H]2O[C@H](C)[C@@H](O[C@H]3C[C@@](C)(O)[C@@H](OC(=O)CC)[C@H](C)O3)[C@H](N(C)C)[C@H]2O)[C@H]1OC | > 100 µg/mL | 100 µg/mL (≈ 99.5 µM) | 0.39 µg/mL (≈ 0.388 µM) | > 100 µg/mL | 0.39 µg/mL (≈ 0.388 µM) | 25 µg/mL (≈ 24.9 µM) | > 100 µg/mL | 0.2 µg/mL (≈ 0.199 µM) | 0.39 µg/mL (≈ 0.388 µM) | 3.13 µg/mL (≈ 3.11 µM) | 1.56 µg/mL (≈ 1.55 µM) | 0.78 µg/mL (≈ 0.776 µM) | 0.2 µg/mL (≈ 0.199 µM) | 0.2 µg/mL (≈ 0.199 µM)

From ChEMBL document CHEMBL1157144, “Novel 16-membered macrolides modified at C-12 and C-13 positions of midecamycin A1 and miokamycin. Part 1: Synthesis and evaluation of 12,13-carbamate and 12-arylalkylamino-13-hydroxy analogues” (2008)
